Experiments:
Format in all cases: functional
[1] = tested on: Candida albicans; assay: Antifungal activity against Candida albicans ATCC 10231 assessed as inhibition of fungal growth at 100 uM after 24 hrs by microplate analysis; conditions: ATCC 10231, 24 h
Summary of the method: (§1)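 Broth microdilution in RPMI-1640. Peptide DMSO stocks were diluted to final concentrations of 200–3.125, with DMSO ≤2%. Inoculum was 1–5×10³ CFU/mL from Sabouraud-chloramphenicol agar cultures (24 h, 35 °C). Plates were held in a moist, dark chamber at 35 °C: 24 h for C. albicans, 48 h for C. neoformans.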

[2] = tested on: Cryptococcus neoformans; assay: Antifungal activity against Cryptococcus neoformans ATCC 32264 assessed as inhibition of fungal growth at 6.25 uM after 48 hrs by microplate analysis; conditions: ATCC 32264, 48 h; summary of the method: as §1
[3] = tested on: Cryptococcus neoformans; assay: Antifungal activity against Cryptococcus neoformans ATCC 32264 assessed as inhibition of fungal growth at 100 uM after 48 hrs by microplate analysis; conditions: ATCC 32264, 48 h; summary of the method: as §1
[4] = tested on: Cryptococcus neoformans; assay: Antifungal activity against Cryptococcus neoformans ATCC 32264 assessed as inhibition of fungal growth at 12.5 uM after 48 hrs by microplate analysis; conditions: ATCC 32264, 48 h; summary of the method: as §1
[5] = tested on: Cryptococcus neoformans; assay: Antifungal activity against Cryptococcus neoformans ATCC 32264 assessed as inhibition of fungal growth at 25 uM after 48 hrs by microplate analysis; conditions: ATCC 32264, 48 h; summary of the method: as §1
[6] = tested on: Cryptococcus neoformans; assay: Antifungal activity against Cryptococcus neoformans ATCC 32264 assessed as inhibition of fungal growth at 50 uM after 48 hrs by microplate analysis; conditions: ATCC 32264, 48 h; summary of the method: as §1
[7] = tested on: Candida albicans; assay: Antifungal activity against Candida albicans ATCC 10231 assessed as inhibition of fungal growth at 50 uM after 24 hrs by microplate analysis; conditions: ATCC 10231, 24 h; summary of the method: as §1
[8] = tested on: Candida albicans; assay: Antifungal activity against Candida albicans ATCC 10231 assessed as inhibition of fungal growth at 6.25 uM after 24 hrs by microplate analysis; conditions: ATCC 10231, 24 h; summary of the method: as §1
[9] = tested on: Candida albicans; assay: Antifungal activity against Candida albicans ATCC 10231 assessed as inhibition of fungal growth at 12.5 uM after 24 hrs by microplate analysis; conditions: ATCC 10231, 24 h; summary of the method: as §1
[10] = tested on: Cryptococcus neoformans; assay: Antifungal activity against Cryptococcus neoformans ATCC 32264 assessed as inhibition of fungal growth at 200 uM after 48 hrs by microplate analysis; conditions: ATCC 32264, 48 h; summary of the method: as §1
[11] = tested on: Candida albicans; assay: Antifungal activity against Candida albicans ATCC 10231 assessed as inhibition of fungal growth at 25 uM after 24 hrs by microplate analysis; conditions: ATCC 10231, 24 h; summary of the method: as §1
[12] = tested on: Candida albicans; assay: Antifungal activity against Candida albicans ATCC 10231 assessed as inhibition of fungal growth at 200 uM after 24 hrs by microplate analysis; conditions: ATCC 10231, 24 h; summary of the method: as §1

| Compound | inhibition at 100 µM [1] | inhibition at 6.25 µM [2] | inhibition at 100 µM [3] | inhibition at 12.5 µM [4] | inhibition at 25 µM [5] | inhibition at 50 µM [6] | inhibition at 50 µM [7] | inhibition at 6.25 µM [8] | inhibition at 12.5 µM [9] | inhibition at 200 µM [10] | inhibition at 25 µM [11] | inhibition at 200 µM [12] |
| --- | --- | --- | --- | --- | --- | --- | --- | --- | --- | --- | --- | --- |
| CC[C@H](C)[C@H](NC(=O)[C@H](CCCCN)NC(=O)[C@@H](NC(=O)[C@H](CCC(N)=O)NC(=O)[C@H](CCCNC(=N)N)NC(=O)[C@H](Cc1c[nH]c2ccccc12)NC(=O)[C@H](CCCNC(=N)N)NC(=O)[C@H](Cc1ccccc1)NC(=O)[C@@H](N)Cc1cnc[nH]1)[C@@H](C)CC)C(=O)N[C@@H](Cc1c[nH]c2ccccc12)C(=O)N[C@@H](Cc1ccccc1)C(=O)N[C@@H](CCC(N)=O)C(=O)N[C@@H](CC(N)=O)C(=O)N[C@@H](CCCNC(=N)N)C(=O)N[C@@H](CCCNC(=N)N)C(=O)N[C@@H](CC[S+](C)[O-])C(=O)N[C@@H](CCCCN)C(=O)N[C@@H](Cc1c[nH]c2ccccc12)C(=O)N[C@@H](CCCCN)C(=O)N[C@@H](CCCCN)C(N)=O (some centres undefined) | 100% | 95.1% | 100% | 99.3% | 100% | 100% | 93.7% | 2.9% | 3.95% | 100% | 5.96% | 100% |
| N=C(N)NCCC[C@H](NC(=O)CNC(=O)[C@@H](N)Cc1ccc(O)cc1)C(=O)N[C@@H](CCCCN)C(=O)N[C@@H](CCCCN)C(=O)N[C@@H](CCCNC(=N)N)C(=O)N[C@@H](CCCNC(=N)N)C(=O)N[C@@H](CCC(N)=O)C(=O)N[C@@H](CCCNC(=N)N)C(=O)N[C@@H](CCCNC(=N)N)C(=O)N[C@@H](CCCNC(=N)N)C(=O)N[C@@H](CS)C(N)=O | 99.1% | 0% | 100% | 0% | 1.75% | 61.3% | 6.75% | 4.97% | 6.12% | 100% | 6.71% | 99.1% |
| C[C@@H]1[C@H](O)[C@@H](C)/C=C/C=C/C=C/C=C/C=C/C=C/C=C/[C@H](O[C@@H]2O[C@H](C)[C@@H](O)[C@H](N)[C@@H]2O)C[C@@H]2O[C@](O)(C[C@@H](O)C[C@@H](O)[C@H](O)CC[C@@H](O)C[C@@H](O)CC(=O)O[C@H]1C)C[C@H](O)[C@H]2C(=O)O [AMPHOTERICIN B] | 100% | 100% | 100% | 100% | 100% | 100% | 100% | 100% | 100% | 100% | 100% | 100% |
| CC(=O)N1CCN(c2ccc(OCC3COC(Cn4ccnc4)(c4ccc(Cl)cc4Cl)O3)cc2)CC1 (centres undefined) [KETOCONAZOLE] | 100% | 100% | 100% | 100% | 100% | 100% | 100% | 100% | 100% | 100% | 100% | 100% |
| H-KQIKIWFQNKKMKWKK-NH2 [KQIKIWFQNKKMKWKK-NH2] | 100% | 64.5% | 100% | 72% | 98.5% | 100% | 100% | 3.24% | 5.97% | 100% | 8.41% | 100% |
| H-RQIRIWFQNRRMRWRR-NH2 | 100% | 43.3% | 100% | 77.5% | 81.7% | 100% | 98.9% | 3.71% | 4.38% | 100% | 6.16% | 100% |
| H-RWWKWWWWWRRWKWKK-NH2 | 99.1% | 22.6% | 90% | 31.5% | 44.2% | 77.5% | 95.8% | 8.72% | 14.8% | 100% | 30.9% | 100% |
